Measurements reported in ChEMBL document CHEMBL1129690, “Design, synthesis, and structure-activity relationship studies of novel 1-[(1-acyl-4-piperidyl)methyl]-1H-2- methylimidazo[4,5-c]pyridine derivatives as potent, orally active platelet-activating factor antagonists” (J Med Chem, 1996).

Key:
[1] = species on record: Oryctolagus cuniculus; assay: Concentration required to inhibit PAF-induced maximum platelet aggregation in rabbit platelet-rich plasma; assay type: functional
How it was run: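 PRP prepared by centrifugation at 250g, 10 min, 4 °C, and diluted with platelet-poor plasma (3000g, 10 min) to 3.5 × 10⁵ platelets/mm³. Aggregation triggered by C-18-PAF at 1.5 × 10^-8 M and read on a dual-channel aggregometer. IC50 from linear regression of at least four points, each the mean of one to three independent experiments.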

[2] = tested on: Rattus norvegicus; assay: Dose required to reduce the lowering of the arterial blood pressure caused by PAF by 50% after intravenous administration in rats; assay type: functional; conditions: read-out: ID50 (the source's name)
How it was run: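 Rats with both femoral veins catheterized, one for test compound and one for PAF (0.5 µg/kg). Compound given iv in saline (1 mL/kg) 3 min before PAF. Blood pressure monitored; % inhibition of hypotension calculated versus controls. ID50 from linear regression of at least four doses, each the mean of two or more independent experiments.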

[3] = tested on: Mus musculus; assay: Percentage of inhibition by the compound against PAF-induced mortality in mice 3 hr after intravenous administration of 1 mg/Kg; assay type: functional
How it was run: (§1)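 Male Swiss mice given single 1 mg/kg iv dose at time 0. C-18-PAF 100 µg/kg plus propranolol 1 mg/kg injected by lateral tail vein at later times (10-40 mice/time). Deaths scored 2 h after PAF. Percentage inhibition of mortality vs vehicle (saline) controls recorded at each time.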

[4] = tested on: Mus musculus; assay: Dosage required to inhibit PAF-induced mortality in mice by 50% through intravenous route; assay type: functional; conditions: read-out: ID50 (the source's name)
How it was run: (§2)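 Male Swiss mice, 22-26 g, groups of 10. Test article given iv (10 mL/kg, saline vehicle) 5 min before, or po (20 mL/kg, 1% Tween 80) 60 min before, tail-vein C-18-PAF 100 µg/kg plus propranolol 1 mg/kg. Mortality scored 2 h after PAF; % inhibition vs vehicle controls. ID50 by linear regression, ≥4 points.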

[5] = tested on: Mus musculus; assay: Dosage required to inhibit PAF-induced mortality in mice by 50% through oral administration; assay type: functional; conditions: read-out: ID50 (the source's name); how it was run: as §2
[6] = tested on: Canis familiaris; assay: Inhibition of PAF-induced platelet aggregation in whole blood obtained after 4 hr from dog injected with an intravenous dose of 1 mg/Kg of compound; assay type: functional, Canis lupus familiaris
How it was run: (§3)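 Male Beagle dogs (8-12 kg) dosed once at 1 mg/kg iv. Venous blood drawn before dosing and at 4 and 6 h, anticoagulated with 3.8% citrate (1:9) and diluted 1:1 in saline.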

[7] = tested on: Mus musculus; assay: Percentage of inhibition by the compound against PAF-induced mortality in mice 5 hr after intravenous administration of 1 mg/Kg; assay type: functional; how it was run: as §1
[8] = tested on: Canis familiaris; assay: Inhibition of PAF-induced platelet aggregation in whole blood obtained after 6 hr from dog injected with an intravenous dose of 1 mg/Kg of compound; assay type: functional, Canis lupus familiaris; how it was run: as §3
[9] = tested on: Mus musculus; assay: Percentage of inhibition by the compound against PAF-induced mortality in mice 7 hr after intravenous administration of 1 mg/Kg; assay type: functional; how it was run: as §1
[10] = tested on: Mus musculus; assay: Compound after an intravenous dose of 0.03 mg/Kg was tested for the inhibition of PAF-induced mortality in mice; assay type: functional; how it was run: as §2
[11] = tested on: Mus musculus; assay: Compound after an intravenous dose of 0.01 mg/Kg was tested for the inhibition of PAF-induced mortality in mice; assay type: functional; how it was run: as §2

Structure (SMILES) | IC50 [1] | ED50 [2] | inhibition in vivo at 1 mg/kg [3] | ED50 [4] | ED50 [5] | Inhibition [6] | inhibition in vivo at 1 mg/kg [7] | Inhibition [8] | inhibition in vivo at 1 mg/kg [9] | inhibition in vivo at 0.03 mg/kg [10] | inhibition in vivo at 0.01 mg/kg [11]
Cc1ncccc1C(C#N)N1CCN(C(=O)CNC(c2ccccc2)c2ccccc2)CC1 (configuration not stated) | 40 nM | 0.021 mg/kg | 30% | 0.009 mg/kg | 0.3 mg/kg | 39% | 15% |  |  |  | 
Cc1nc2cnccc2n1CC1CCN(C(=O)CC(c2ccccc2)c2ccccc2)CC1 | 7.6 nM |  | 100% | 0.0008 mg/kg | 0.092 mg/kg | 100% | 100% | 100% | 100% |  | 
N#CC(c1cccnc1)C1CCN(C(=O)CNC(c2ccccc2)c2ccccc2)CC1 (configuration not stated) | 24 nM | 0.03 mg/kg |  |  | 2.6 mg/kg |  |  |  |  |  | 
CCOC[C@@H](NC(=O)N1CCC(Cn2c(C)nc3cnccc32)CC1)c1ccccc1 | 17 nM |  |  | 0.01 mg/kg | 1 mg/kg |  |  |  |  |  | 
CCOC(=O)[C@H](NC(=O)N1CCC(Cn2c(C)nc3cnccc32)CC1)c1ccccc1 | 150 nM | 0.069 mg/kg |  | 0.02 mg/kg | > 1 mg/kg |  |  |  |  |  | 
Cc1nc2cnccc2n1CC1CCN(C(=O)CC(O)(c2ccccc2)C(F)(F)F)CC1 (configuration not stated) | 36 nM |  |  | 0.0029 mg/kg | 0.032 mg/kg |  | 90% |  | 70% |  | 
CCOC(=O)C(CC(=O)N1CCC(Cn2c(C)nc3cnccc32)CC1)c1ccccc1 (configuration not stated) | 12 nM | 0.17 mg/kg |  |  |  |  |  |  |  | 45% | 
Cc1nc2cnccc2n1CC1CCN(C(=O)CNC(c2ccccc2)c2ccccc2)CC1 | 13 nM | 0.067 mg/kg |  | 0.0041 mg/kg | 1 mg/kg |  |  |  |  |  | 
CCOC(=O)[C@H](CC(C)C)NC(=O)N1CCC(Cn2c(C)nc3cnccc32)CC1 | 12 nM | 0.03 mg/kg |  | 0.0027 mg/kg | > 1 mg/kg |  |  |  |  |  | 
Cc1nc2cnccc2n1CC1CCN(C(=O)N[C@H](C)c2ccccc2)CC1 | 13 nM |  |  | 0.0047 mg/kg | 1 mg/kg | 100% | 56% | 77% | 22% |  | 
Cc1nc2cnccc2n1CC1CCN(C(=O)CC(C)c2ccccc2)CC1 (configuration not stated) | 12 nM |  |  | 0.003 mg/kg | 1 mg/kg |  |  |  |  |  | 
COc1ccccc1CCC(=O)N1CCC(Cn2c(C)nc3cnccc32)CC1 | 15 nM | 0.045 mg/kg |  | 0.0033 mg/kg | > 1 mg/kg |  |  |  |  |  | 
Cc1nc2cnccc2n1CC1CCN(C(=O)C=C(c2ccccc2)c2ccccc2)CC1 | 240 nM | 0.011 mg/kg |  | 0.0037 mg/kg | > 1 mg/kg |  |  |  |  |  | 
Cc1nc2cnccc2n1CC1CCN(C(=O)CCc2ccccc2)CC1 | 60 nM | > 5 mg/kg |  | 0.013 mg/kg | > 1 mg/kg |  |  |  |  |  | 
Cc1nc2cnccc2n1CC1CCN(S(=O)(=O)CC(C)(C)c2ccccc2)CC1 | 6.2 nM | 0.087 mg/kg |  |  | > 1 mg/kg |  |  |  |  |  | 50%
COc1ccccc1N(C)CC(=O)N1CCC(Cn2c(C)nc3cnccc32)CC1 | 14 nM | 0.063 mg/kg |  | 0.0066 mg/kg | > 1 mg/kg | 100% | 90% | 87% | 70% |  | 
Cc1nc2cnccc2n1CC1CCN(C(=O)CC(O)(c2ccccc2)c2ccccc2)CC1 | 640 nM | 0.013 mg/kg |  | 0.03 mg/kg | 0.03 mg/kg |  |  |  |  |  | 

Structure (SMILES) | IC50 [1] | ED50 [2] | inhibition in vivo at 1 mg/kg [3] | ED50 [4] | ED50 [5] | Inhibition [6] | inhibition in vivo at 1 mg/kg [7] | Inhibition [8] | inhibition in vivo at 1 mg/kg [9] | inhibition in vivo at 0.03 mg/kg [10] | inhibition in vivo at 0.01 mg/kg [11]
CC/C(=C\C(=O)N1CCC(Cn2c(C)nc3cnccc32)CC1)c1ccccc1 | 13 nM | 0.0054 mg/kg |  |  | > 1 mg/kg |  |  |  |  | 50% | 
Cc1nc2cnccc2n1CC1CCN(C(=O)OCC2(c3ccccc3)CC2)CC1 | 35 nM |  |  | 0.012 mg/kg | > 1 mg/kg |  |  |  |  |  | 
Cc1nc2cnccc2n1CC1CCN(C(=O)NC2(c3ccccc3)CC2)CC1 | 17 nM |  |  | 0.002 mg/kg | 0.3 mg/kg |  |  |  |  |  | 
CCCC(CC(=O)N1CCC(Cn2c(C)nc3cnccc32)CC1)c1ccccc1 (configuration not stated) | 11 nM |  |  | 0.01 mg/kg | 1 mg/kg |  |  |  |  |  | 
CCOC(=O)[C@@H](NC(=O)N1CCC(Cn2c(C)nc3cnccc32)CC1)c1ccccc1 | 16 nM | 0.061 mg/kg |  |  | > 1 mg/kg |  |  |  |  |  | 50%
Cc1nc2cnccc2n1CC1CCN(C(=O)NC(c2ccccc2)c2ccccc2)CC1 | 8.1 nM | 0.14 mg/kg |  | > 0.03 mg/kg | > 1 mg/kg |  |  |  |  |  | 
COC(=O)NC(CC(=O)N1CCC(Cn2c(C)nc3cnccc32)CC1)c1ccccc1 (configuration not stated) | 12 nM | 0.035 mg/kg |  | 0.0027 mg/kg | 0.1 mg/kg |  |  |  |  |  | 
Cc1nc2cnccc2n1C1CCN(C(=O)CC(c2ccccc2)c2ccccc2)CC1 | 100 nM | 0.41 mg/kg |  |  | > 3 mg/kg |  |  |  |  |  | 
Cc1nc2cnccc2n1CC1CCN(C(=O)CC(C)(C)c2ccccc2)CC1 | 6.7 nM |  |  | 0.0027 mg/kg | 1 mg/kg | 100% | 88% | 100% | 50% |  | 
Cc1nc2cnccc2n1CC1CCN(C(=O)CC(C)(O)c2ccccc2)CC1 (configuration not stated) | 6.9 nM |  |  | 0.0029 mg/kg | 1 mg/kg | 59% | 80% | 43% | 60% |  | 
Cc1nc2cnccc2n1CC1CCN(C(=O)CN(C)c2ccccc2)CC1 | 23 nM | 0.31 mg/kg |  | > 0.03 mg/kg | > 1 mg/kg |  |  |  |  |  | 
Cc1nc2cnccc2n1CC1CCN(C(=O)N[C@@H](C)c2ccccc2)CC1 | 41 nM | 0.21 mg/kg |  |  | > 1 mg/kg |  |  |  |  | 45% | 
COC/C(=C\C(=O)N1CCC(Cn2c(C)nc3cnccc32)CC1)c1ccccc1 | 18 nM | 0.022 mg/kg |  | 0.0079 mg/kg | > 1 mg/kg |  |  |  |  |  | 
COC(=O)NC(CC(=O)N1CCC(n2c(C)nc3cnccc32)CC1)c1ccccc1 (configuration not stated) | 1300 nM | 0.56 mg/kg |  |  |  |  |  |  |  |  | 
COC(=O)NC(CC(=O)N1CCN(C(C#N)c2cccnc2C)CC1)c1ccccc1 (configuration not stated) | 41 nM | 0.015 mg/kg |  | 0.0055 mg/kg | 0.044 mg/kg |  |  |  |  |  | 
Cc1nnc2n1-c1sc(CCC(=O)N3CCOCC3)cc1C(c1ccccc1Cl)=NC2 [APAFANT] | 91 nM | 0.17 mg/kg | 55% | 0.084 mg/kg | 1.24 mg/kg | 100% | 27% | 55% | 31% |  | 
CCOC(=O)[C@H](CC(C)C)N(C)S(=O)(=O)c1ccc(Cn2c(C)nc3cnccc32)cc1 [LEXIPAFANT] | 3.6 nM | 0.0037 mg/kg | 100% | 0.0021 mg/kg | 0.11 mg/kg | 100% | 95% | 100% | 56% |  | 
